Test results as given in ChEMBL document CHEMBL1142133 (2007).

Experiments:
Assay type in all cases: functional
Cryptococcus neoformans [1] = test: Antifungal activity against flucytosine-resistant Cryptococcus neoformans 18476 at 64 ug/ml after 72 hrs by time-kill method
Outline: (§1)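 Time-kill assay run as in the authors' earlier method. […] Read-out was log10 CFU/ml after 72 h incubation, compared with a drug-free control.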

Cryptococcus neoformans [2] = test: Antifungal activity against flucytosine-resistant Cryptococcus neoformans 550 at 64 ug/ml after 72 hrs by time-kill method; outline: as §1
Cryptococcus neoformans [3] = test: Antifungal activity against flucytosine-resistant Cryptococcus neoformans 98.0673 at 64 ug/ml after 72 hrs by time-kill method; outline: as §1
Cryptococcus neoformans [4] = test: Antifungal activity against flucytosine-resistant Cryptococcus neoformans 99.1026 at 64 ug/ml after 72 hrs by time-kill method
Outline: (§2)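 Time-kill assay on flucytosine-resistant isolates. […] Viable counts were taken as log10 CFU per ml after 72 h of incubation.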

Cryptococcus neoformans [5] = test: Antifungal activity against flucytosine-resistant Cryptococcus neoformans 98.1121 at 64 ug/ml after 72 hrs by time-kill method; outline: as §2
Cryptococcus neoformans [6] = test: Antifungal activity against flucytosine-resistant Cryptococcus neoformans 276 at 64 ug/ml after 72 hrs by time-kill method; outline: as §1
Cryptococcus neoformans [7] = test: Antifungal activity against flucytosine-resistant Cryptococcus neoformans 280 at 64 ug/ml after 72 hrs by time-kill method; outline: as §1
Cryptococcus neoformans [8] = test: Antifungal activity against flucytosine-resistant Cryptococcus neoformans 533 at 64 ug/ml after 72 hrs by time-kill method; outline: as §1
Cryptococcus neoformans [9] = test: Antifungal activity against flucytosine-resistant Cryptococcus neoformans 550 by checkerboard method
Cryptococcus neoformans [10] = test: Antifungal activity against flucytosine-resistant Cryptococcus neoformans 98.0673 by checkerboard method
Cryptococcus neoformans [11] = test: Antifungal activity against flucytosine-resistant Cryptococcus neoformans 99.1026 by checkerboard method
Cryptococcus neoformans [12] = test: Antifungal activity against flucytosine-resistant Cryptococcus neoformans 98.1121 by checkerboard method
Cryptococcus neoformans [13] = test: Antifungal activity against flucytosine-resistant Cryptococcus neoformans 276 by checkerboard method
Cryptococcus neoformans [14] = test: Antifungal activity against flucytosine-resistant Cryptococcus neoformans 280 by checkerboard method
Cryptococcus neoformans [15] = test: Antifungal activity against flucytosine-resistant Cryptococcus neoformans 533 by checkerboard method
Cryptococcus neoformans [16] = test: Antifungal activity against flucytosine-resistant Cryptococcus neoformans 98.0176 by checkerboard method in presence of amphotericin B
Cryptococcus neoformans [17] = test: Antifungal activity against flucytosine-resistant Cryptococcus neoformans 285 by checkerboard method
Cryptococcus neoformans [18] = test: Antifungal activity against flucytosine-resistant Cryptococcus neoformans 18476 by checkerboard method in presence of amphotericin B
Cryptococcus neoformans [19] = test: Antifungal activity against flucytosine-resistant Cryptococcus neoformans 285 by checkerboard method in presence of amphotericin B
Cryptococcus neoformans [20] = test: Antifungal activity against flucytosine-resistant Cryptococcus neoformans 550 by checkerboard method in presence of amphotericin B
Cryptococcus neoformans [21] = test: Antifungal activity against flucytosine-resistant Cryptococcus neoformans 98.0673 by checkerboard method in presence of amphotericin B
Cryptococcus neoformans [22] = test: Antifungal activity against flucytosine-resistant Cryptococcus neoformans 99.1026 by checkerboard method in presence of amphotericin B
Cryptococcus neoformans [23] = test: Antifungal activity against flucytosine-resistant Cryptococcus neoformans 98.1121 by checkerboard method in presence of amphotericin B
Cryptococcus neoformans [24] = test: Antifungal activity against flucytosine-resistant Cryptococcus neoformans 276 by checkerboard method in presence of amphotericin B
Cryptococcus neoformans [25] = test: Antifungal activity against flucytosine-resistant Cryptococcus neoformans 280 by checkerboard method in presence of amphotericin B
Cryptococcus neoformans [26] = test: Antifungal activity against flucytosine-resistant Cryptococcus neoformans 533 by checkerboard method in presence of amphotericin B
Cryptococcus neoformans [27] = test: Antifungal activity against flucytosine-resistant Cryptococcus neoformans 276 by Etest method in presence of amphotericin B
Cryptococcus neoformans [28] = test: Antifungal activity against flucytosine-resistant Cryptococcus neoformans 98.0176 by checkerboard method
Cryptococcus neoformans [29] = test: Antifungal activity against flucytosine-resistant Cryptococcus neoformans 18476 by checkerboard method
Cryptococcus neoformans [30] = test: Antifungal activity against flucytosine-resistant Cryptococcus neoformans 98.0176 by Etest method in presence of amphotericin B
Cryptococcus neoformans [31] = test: Antifungal activity against flucytosine-resistant Cryptococcus neoformans 18476 by Etest method in presence of amphotericin B
Cryptococcus neoformans [32] = test: Antifungal activity against flucytosine-resistant Cryptococcus neoformans 285 by Etest method in presence of amphotericin B
Cryptococcus neoformans [33] = test: Antifungal activity against flucytosine-resistant Cryptococcus neoformans 550 by Etest method in presence of amphotericin B
Cryptococcus neoformans [34] = test: Antifungal activity against flucytosine-resistant Cryptococcus neoformans 98.0673 by Etest method in presence of amphotericin B
Cryptococcus neoformans [35] = test: Antifungal activity against flucytosine-resistant Cryptococcus neoformans 99.1026 by Etest method in presence of amphotericin B
Cryptococcus neoformans [36] = test: Antifungal activity against flucytosine-resistant Cryptococcus neoformans 98.1121 by Etest method in presence of amphotericin B
Cryptococcus neoformans [37] = test: Antifungal activity against flucytosine-resistant Cryptococcus neoformans 280 by Etest method in presence of amphotericin B
Cryptococcus neoformans [38] = test: Antifungal activity against flucytosine-resistant Cryptococcus neoformans 533 by Etest method in presence of amphotericin B
Cryptococcus neoformans [39] = test: Antifungal activity against flucytosine-resistant Cryptococcus neoformans 98.0176 at 64 ug/ml after 72 hrs by time-kill method; outline: as §1

Nc1nc(=O)[nH]cc1F [FLUCYTOSINE]
log10CFU/ml (Cryptococcus neoformans [1]): 7.5
log10CFU/ml (Cryptococcus neoformans [2]): 7.2
log10CFU/ml (Cryptococcus neoformans [3]): 7.4
log10CFU/ml (Cryptococcus neoformans [4]): 7.1
log10CFU/ml (Cryptococcus neoformans [5]): 7.5
log10CFU/ml (Cryptococcus neoformans [6]): 7.3
log10CFU/ml (Cryptococcus neoformans [7]): 7.4
log10CFU/ml (Cryptococcus neoformans [8]): 7.5
MIC (Cryptococcus neoformans [9]): 128 µg/mL
MIC (Cryptococcus neoformans [10]): 64 µg/mL
MIC (Cryptococcus neoformans [11]): 32 µg/mL
MIC (Cryptococcus neoformans [12]): 256 µg/mL
MIC (Cryptococcus neoformans [13]): 256 µg/mL
MIC (Cryptococcus neoformans [14]): 256 µg/mL
MIC (Cryptococcus neoformans [15]): 256 µg/mL
MIC (Cryptococcus neoformans [16]): 0.5 µg/mL
MIC (Cryptococcus neoformans [17]): 32 µg/mL
MIC (Cryptococcus neoformans [18]): 1 µg/mL
MIC (Cryptococcus neoformans [19]): 0.25 µg/mL
MIC (Cryptococcus neoformans [20]): 0.5 µg/mL
MIC (Cryptococcus neoformans [21]): 16 µg/mL
MIC (Cryptococcus neoformans [22]): 1 µg/mL
MIC (Cryptococcus neoformans [23]): 0.25 µg/mL
MIC (Cryptococcus neoformans [24]): 4 µg/mL
MIC (Cryptococcus neoformans [25]): 0.5 µg/mL
MIC (Cryptococcus neoformans [26]): 0.5 µg/mL
MIC (Cryptococcus neoformans [27]): > 32 µg/mL
MIC (Cryptococcus neoformans [28]): 64 µg/mL
MIC (Cryptococcus neoformans [29]): 256 µg/mL
MIC (Cryptococcus neoformans [30]): > 32 µg/mL
MIC (Cryptococcus neoformans [31]): > 32 µg/mL
MIC (Cryptococcus neoformans [32]): > 32 µg/mL
MIC (Cryptococcus neoformans [33]): > 32 µg/mL
MIC (Cryptococcus neoformans [34]): > 32 µg/mL
MIC (Cryptococcus neoformans [35]): > 32 µg/mL
MIC (Cryptococcus neoformans [36]): > 32 µg/mL
MIC (Cryptococcus neoformans [37]): > 32 µg/mL
MIC (Cryptococcus neoformans [38]): > 32 µg/mL
log10CFU/ml (Cryptococcus neoformans [39]): 7.4
